# Reference: ChEMBL document CHEMBL1153725, “Tetrahydroquinoline derivatives as CRTH2 antagonists” (Bioorg Med Chem Lett, 2009)
# Molecular target: T1, Prostaglandin D2 receptor 2 (Homo sapiens, UniProt Q9Y5Y4)
# T1 sequence (Q9Y5Y4 whole entry): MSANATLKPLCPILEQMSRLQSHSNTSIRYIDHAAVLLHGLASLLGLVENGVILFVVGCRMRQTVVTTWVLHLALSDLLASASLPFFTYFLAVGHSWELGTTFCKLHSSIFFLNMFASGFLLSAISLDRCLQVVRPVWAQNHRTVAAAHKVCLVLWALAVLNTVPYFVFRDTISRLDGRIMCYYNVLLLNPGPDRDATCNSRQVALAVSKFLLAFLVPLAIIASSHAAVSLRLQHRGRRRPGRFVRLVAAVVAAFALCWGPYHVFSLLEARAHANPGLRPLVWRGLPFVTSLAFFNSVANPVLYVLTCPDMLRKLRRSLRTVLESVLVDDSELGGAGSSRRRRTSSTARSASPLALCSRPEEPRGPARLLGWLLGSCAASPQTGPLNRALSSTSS
# Assay: Displacement of [3H]PGD2 from human CRTH2 receptor expressed in 293 cells by scintillation counting in presence of 0.5% BSA
# Assay type: cell-based, HEK293
# Outline: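 Whole-cell binding on 293 cells stably transfected with hCRTH2. [3H]-PGD2 incubated with cells plus increasing compound concentrations in binding buffer containing 0.5% BSA. Cells washed, bound label counted by scintillation, and the concentration giving 50% inhibition of binding taken as IC50. Means of three experiments.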
row,IC50,Compound
1,3 nM,C[C@H]1C[C@@H](N(C(=O)CCC(=O)O)c2ccccc2)c2ccccc2N1C(=O)c1ccccc1
2,17 nM,CC(=O)N(c1ccccc1)[C@@H]1C[C@H](C)N(C(=O)c2ccccc2)c2ccccc21
3,420 nM,CC(=O)N(c1ccccc1)[C@H]1C[C@@H](C)N(C(=O)c2ccccc2)c2ccccc21
4,400 nM,C[C@@H]1C[C@H](N(C(=O)CCC(=O)O)c2ccccc2)c2ccccc2N1C(=O)c1ccccc1
5,> 50000 nM,CC(=O)N(c1ccccc1)C1CC(C)Nc2ccccc21 (racemic)
6,3620 nM,CC(=O)NC1CC(C)N(C(=O)c2ccccc2)c2ccccc21 (racemic)
7,250 nM,CCN(C(C)=O)C1CC(C)N(C(=O)c2ccccc2)c2ccccc21 (racemic)
8,430 nM,CC(=O)N(Cc1ccccc1)C1CC(C)N(C(=O)c2ccccc2)c2ccccc21 (racemic)
9,200 nM,CC(=O)N(c1ccccc1)C1CC(C)N(Cc2ccccc2)c2ccccc21 (racemic)
10,1750 nM,CC(=O)N(c1ccccc1)C1CC(C)N(C(=O)Cc2ccccc2)c2ccccc21 (racemic)
11,910 nM,CC(=O)N(c1ccccc1)C1CC(C)N(C(=O)OCc2ccccc2)c2ccccc21 (racemic)
12,210 nM,CC(=O)N(c1ccccc1)C1CC(C)N(C(=O)/C=C/c2ccccc2)c2ccccc21 (racemic)
13,> 50000 nM,CC1CC(Nc2ccccc2)c2ccccc2N1C(=O)c1ccccc1 (racemic)
14,3170 nM,CCN(c1ccccc1)C1CC(C)N(C(=O)c2ccccc2)c2ccccc21 (racemic)
15,5500 nM,CC1CC(N(c2ccccc2)S(=O)(=O)c2ccccc2)c2ccccc2N1C(=O)c1ccccc1 (racemic)
16,105 nM,CC1CC(N(C(=O)c2ccccc2)c2ccccc2)c2ccccc2N1C(=O)c1ccccc1 (racemic)
17,26 nM,CC(=O)N(c1ccccc1)C1CC(C)N(C(=O)c2ccc(OC(F)(F)F)cc2)c2ccccc21 (racemic)
18,13 nM,CC(=O)N(c1ccccc1)C1CC(C)N(C(=O)c2ccc(Oc3ccccc3)cc2)c2ccccc21 (racemic)

row,IC50,Compound
1,28 nM,COc1ccc(C(=O)N2c3ccccc3C(N(C(C)=O)c3ccccc3)CC2C)cc1 (racemic)
2,93 nM,CC(=O)N(c1ccccc1)C1CC(C)N(C(=O)c2ccc(Cl)cc2)c2ccccc21 (racemic)
3,34 nM,CC(=O)N(c1ccccc1)C1CC(C)N(C(=O)c2ccc(C(C)(C)C)cc2)c2ccccc21 (racemic)
4,43 nM,CC(=O)N(c1ccccc1)[C@@H]1C[C@H](C)N(C(=O)c2ccccc2)c2ccccc21 (racemic)
5,> 10000 nM,CC(=O)N(c1ccccc1)[C@H]1C[C@H](C)N(C(=O)c2ccccc2)c2ccccc21 (racemic)
6,540 nM,CC1CC(N(C(=O)CC(=O)O)c2ccccc2)c2ccccc2N1C(=O)c1ccccc1 (racemic)
7,22 nM,CC1CC(N(C(=O)CCCC(=O)O)c2ccccc2)c2ccccc2N1C(=O)c1ccccc1 (racemic)
8,2280 nM,CC1CC(N(C(=O)/C=C/C(=O)O)c2ccccc2)c2ccccc2N1C(=O)c1ccccc1 (racemic)
9,40300 nM,CC1CC(N(C(=O)c2cccc(C(=O)O)c2)c2ccccc2)c2ccccc2N1C(=O)c1ccccc1 (racemic)
10,1420 nM,CC(=O)N(c1ccccc1)C1CC(C)N(C(=O)c2ccccc2C)c2ccccc21 (racemic)
11,1460 nM,CCCCC(=O)N1c2ccccc2C(N(C(C)=O)c2ccccc2)CC1C (racemic)
12,62000 nM,CC(=O)N(c1ccccc1)C1CC(C)N(S(=O)(=O)c2ccccc2)c2ccccc21 (racemic)
13,74 nM,CC(=O)N(c1ccccc1)C1CC(C)N(C(=O)c2cccc(C)c2)c2ccccc21 (racemic)
14,41 nM,CC(=O)N(c1ccccc1)C1CC(C)N(C(=O)c2ccc(C)cc2)c2ccccc21 (racemic)
15,64 nM,CCCCC(=O)N(c1ccccc1)C1CC(C)N(C(=O)c2ccccc2)c2ccccc21 (racemic)
16,5 nM,CC1CC(N(C(=O)CCC(=O)O)c2ccccc2)c2ccccc2N1C(=O)c1ccccc1 (racemic)
17,29 nM,CC1CC(N(C(=O)CCC(=O)ON)c2ccccc2)c2ccccc2N1C(=O)c1ccccc1 (racemic)
18,92 nM,CC(=O)N(c1ccccc1)C1CC(C)N(C(=O)c2ccc(C)c(C)c2)c2ccccc21 (racemic)

# Molecular target: T1, Prostaglandin D2 receptor 2
# Assay: Displacement of [3H]PGD2 from human CRTH2 receptor expressed in 293 cells by scintillation counting in presence of 50% human plasma
# Assay type: cell-based, HEK293
# Outline: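 Whole-cell binding on 293 cells stably transfected with hCRTH2, run in binding buffer containing 50% human plasma. [3H]-PGD2 incubated with cells and rising compound concentrations. After washing, cell-bound label measured by scintillation counting, and IC50 taken as the concentration halving binding. Means of three experiments.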
row,IC50,Compound
1,9 nM,C[C@H]1C[C@@H](N(C(=O)CCC(=O)O)c2ccccc2)c2ccccc2N1C(=O)c1ccccc1
2,440 nM,CC(=O)N(c1ccccc1)[C@@H]1C[C@H](C)N(C(=O)c2ccccc2)c2ccccc21
3,> 10000 nM,CC(=O)N(c1ccccc1)[C@H]1C[C@@H](C)N(C(=O)c2ccccc2)c2ccccc21
4,39 nM,C[C@@H]1C[C@H](N(C(=O)CCC(=O)O)c2ccccc2)c2ccccc2N1C(=O)c1ccccc1
5,> 10000 nM,CC(=O)N(c1ccccc1)C1CC(C)N(C(=O)c2ccc(OC(F)(F)F)cc2)c2ccccc21 (racemic)
6,130 nM,COc1ccc(C(=O)N2c3ccccc3C(N(C(C)=O)c3ccccc3)CC2C)cc1 (racemic)
7,1050 nM,CC(=O)N(c1ccccc1)[C@@H]1C[C@H](C)N(C(=O)c2ccccc2)c2ccccc21 (racemic)
8,28 nM,CC1CC(N(C(=O)CCC(=O)O)c2ccccc2)c2ccccc2N1C(=O)c1ccccc1 (racemic)

# System: Eosinophil
# Assay: Inhibition of PGD2-induced human eosinophil shape change by flow cytometry
# Assay type: functional, cell-based
# Outline: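 Enriched human eosinophils at 10^6 cells/mL in PBS with Ca2+/Mg2+, 0.1% BSA, 10 mM Hepes, 10 mM glucose. Antagonist or vehicle (0.05% DMSO) applied 10 min at room temperature, then 10 nM PGD2 for 10 min at 37 °C. Response expressed as % of maximal PGD2 response. Means of two experiments.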
row,IC50,Compound
1,0.77 nM,C[C@H]1C[C@@H](N(C(=O)CCC(=O)O)c2ccccc2)c2ccccc2N1C(=O)c1ccccc1
2,141 nM,CC(=O)N(c1ccccc1)[C@@H]1C[C@H](C)N(C(=O)c2ccccc2)c2ccccc21

# Molecular target: T2, Prostaglandin D2 receptor (Homo sapiens, UniProt Q13258)
# T2 sequence (Q13258 whole entry): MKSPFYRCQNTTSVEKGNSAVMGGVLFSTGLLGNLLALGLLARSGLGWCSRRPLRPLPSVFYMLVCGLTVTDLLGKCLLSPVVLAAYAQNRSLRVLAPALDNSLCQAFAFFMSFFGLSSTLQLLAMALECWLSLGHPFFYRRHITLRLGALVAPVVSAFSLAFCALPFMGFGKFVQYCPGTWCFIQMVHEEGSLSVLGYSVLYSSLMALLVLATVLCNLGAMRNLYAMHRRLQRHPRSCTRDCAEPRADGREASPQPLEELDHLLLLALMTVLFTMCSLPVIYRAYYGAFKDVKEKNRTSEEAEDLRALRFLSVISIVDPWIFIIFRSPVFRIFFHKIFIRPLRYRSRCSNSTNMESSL
# Assay: Displacement of [3H]PGD2 from human DP receptor expressed in 293 cells by scintillation counting in presence of 0.5% BSA
# Assay type: cell-based, HEK293
# Outline: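 hDP binding on stably transfected 293 cells. [3H]-PGD2 incubated with 293(hDP) cells and increasing compound concentrations in buffer with 0.5% BSA. After washing, remaining bound radioligand counted by scintillation, and IC50 read as the concentration giving 50% inhibition. Means of three experiments.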
row,IC50,Compound
1,> 10 µM,C[C@H]1C[C@@H](N(C(=O)CCC(=O)O)c2ccccc2)c2ccccc2N1C(=O)c1ccccc1
2,> 10 µM,CC(=O)N(c1ccccc1)[C@@H]1C[C@H](C)N(C(=O)c2ccccc2)c2ccccc21
